Molecules are shown by their SMILES.

The test system of series [1] is Caudate-putamen. Briefly: In vivo displacement of [3H]Nemonapride from dopamine D4 receptor in Sprague-Dawley rat lateral part of caudate putamen at 13.75 mg/kg, ip qd for 28 days by autoradiography relative to control. In kind it is functional. The note with it: route intraperitoneal. On the technique in general: Displacement assays read how much labelled ligand stays bound in the presence of the test substance.

A short description of series [2]: Lipophilicity, log K of the compound in IAM-PC-DD2 HPLC column by UV method. The series is classed as physicochemical. The note with it: artificial membrane.
The test system of series [3] is Caudate-putamen. Briefly: In vivo displacement of [3H]8-OH-DPAT from 5HT1A receptor in Sprague-Dawley rat lateral part of caudate putamen at 13.75 mg/kg, ip qd for 28 days by autoradiography relative to control. In kind it is functional. The note with it: route intraperitoneal. A digest of the protocol:
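Male Sprague-Dawley rats (200−225 g, N = 8/group) dosed ip once daily for 28 days, vehicle controls, decapitated; 10 μm frozen coronal sections. Preincubation 1 h RT in 50 mM Tris-HCl pH 7.6, 0.1% ascorbic acid, 4 mM CaCl2, 10 μM pargyline; then 1 h RT with 2.0 nM [3H]8-OH-DPAT. Nonspecific: 1 μM 5-HT. Saturating conditions; binding in fmol/mg tissue, % of control, mean ± SEM.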

In series [4] the target is T1, Alpha-2A adrenergic receptor (Homo sapiens, UniProt P08913).
T1 sequence (P08913 whole entry): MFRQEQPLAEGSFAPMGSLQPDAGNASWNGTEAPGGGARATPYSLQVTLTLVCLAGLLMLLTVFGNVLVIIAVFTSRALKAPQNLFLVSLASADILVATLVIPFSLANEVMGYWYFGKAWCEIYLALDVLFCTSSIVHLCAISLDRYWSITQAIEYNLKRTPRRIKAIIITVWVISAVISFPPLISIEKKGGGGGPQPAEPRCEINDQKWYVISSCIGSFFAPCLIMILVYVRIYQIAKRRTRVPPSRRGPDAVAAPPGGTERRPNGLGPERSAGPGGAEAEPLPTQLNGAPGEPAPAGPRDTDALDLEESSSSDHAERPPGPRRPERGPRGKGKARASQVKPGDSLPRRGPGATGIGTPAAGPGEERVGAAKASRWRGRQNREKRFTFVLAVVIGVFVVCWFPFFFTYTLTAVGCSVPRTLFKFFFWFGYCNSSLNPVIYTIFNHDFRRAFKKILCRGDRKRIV
Put plainly: Displacement of [3H]-MK-912 from human cloned adrenergic alpha2A receptor expressed in insect Sf9 membranes after 60 mins by liquid scintillation counting. The series is classed as cell membranes. In outline: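 Membranes from Sf9 cells expressing cloned human α2A-adrenoceptor. Nonspecific binding defined with 10 μM WB4101. Filtered on GF/C and counted by scintillation.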

Broadly, the inhibition in vivo is the change of the read-out against control, counted positive when it falls. In general, Ki refers to the equilibrium dissociation constant of an inhibitor or competing ligand from its target. With `Clc1ccc2c(c1)N=C(N1CCNCC1)c1cccnc1O2`, the inhibition in vivo at 13.75 mg/kg in series [1] came out at 152%; in series [3], 95%. Also, the “log K” value in series [2] was 2.68. The same molecule yielded a Ki in series [4] of 729 nM.

For the origin of these results see ChEMBL document CHEMBL2021876, “New pyridobenzoxazepine derivatives derived from 5-(4-methylpiperazin-1-yl)-8-chloro-pyrido[2,3-b][1,5]benzoxazepine (JL13): chemical synthesis and pharmacological evaluation” (J Med Chem, 2012).
